Data on 12 compounds can be found in ChEMBL document CHEMBL1828509, “Synthesis, pharmacological evaluation and docking studies of coumarin derivatives” (2011).

For orientation: inhibition in vivo means the drop in the measured response relative to a control, in per cent.

Assay type in all cases: functional
Experiment [1] relates to Candida albicans. The experiment can be described thus: Antifungal activity against Candida albicans MTCC 183 at 10 ug/ml. The settings on record: read-out: IZ.
The subject of experiment [2] is Candida albicans. The experiment can be described thus: Antifungal activity against Candida albicans MTCC 183 at 25 ug/ml. To be noted: read-out: IZ.
Experiment [3] deals with Candida albicans. The experiment in a line: Antifungal activity against Candida albicans MTCC 183 at 50 ug/ml. To be noted: read-out: IZ.
The test system of experiment [4] is Escherichia coli. The experiment can be described thus: Antimicrobial activity against Escherichia coli MTCC 4315 at 25 ug/ml. The settings on record: read-out: IZ.
Experiment [5] deals with Escherichia coli. The experiment can be described thus: Antimicrobial activity against Escherichia coli MTCC 4315 at 50 ug/ml. To be noted: read-out: IZ.
For experiment [6], the system named is Escherichia coli. The experiment can be described thus: Antimicrobial activity against Escherichia coli MTCC 4315 at 10 ug/ml. The settings on record: read-out: IZ.
In experiment [7] the test system is Bacillus subtilis. The experiment in a line: Antimicrobial activity against Bacillus subtilis MTCC 1789 at 10 ug/ml. To be noted: read-out: IZ.
The subject of experiment [8] is Bacillus subtilis. The experiment can be described thus: Antimicrobial activity against Bacillus subtilis MTCC 1789 at 50 ug/ml. To be noted: read-out: IZ.
Experiment [9] has as its system Aspergillus niger. The experiment in a line: Antifungal activity against Aspergillus niger MTCC 282 at 50 ug/ml. To be noted: read-out: IZ.
Experiment [10] deals with Rattus norvegicus. The experiment in a line: Antiinflammatory activity in Wistar albino rat assessed as inhibition of carrageenan-induced paw edema at 20 mg/kg, po administered 30 mins before carrageenan challenge measured after 1 hr by plethysmograph. A digest of the protocol:
(§1)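 Male Wistar albino rats (150–200 g), six per group, dosed orally with 20 mg/kg suspension; control got 0.1 ml of 1% gum acacia suspension orally. After 30 min, 0.1 ml of 1% carrageenan in normal saline injected sub-plantar into the right hind paw. Paw volume measured by plethysmograph at 0, 1, 2, 3 and 4 h; percent edema inhibition versus control at matching time.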
In general terms: In the carrageenan paw model, swelling and tenderness develop within hours.

Experiment [11] has as its system Rattus norvegicus. The experiment can be described thus: Antiinflammatory activity in Wistar albino rat assessed as inhibition of carrageenan-induced paw edema at 20 mg/kg, po administered 30 mins before carrageenan challenge measured after 2 hrs by plethysmograph. The essentials:
as §1

In experiment [12] the test system is Rattus norvegicus. The experiment can be described thus: Antiinflammatory activity in Wistar albino rat assessed as inhibition of carrageenan-induced paw edema at 20 mg/kg, po administered 30 mins before carrageenan challenge measured after 3 hrs by plethysmograph. The essentials:
as §1

Experiment [13] has as its system Rattus norvegicus. The experiment in a line: Antiinflammatory activity in Wistar albino rat assessed as inhibition of carrageenan-induced paw edema at 20 mg/kg, po administered 30 mins before carrageenan challenge measured after 4 hrs by plethysmograph. The essentials: as §1
Experiment [14] relates to Mus musculus. The experiment in a line: Analgesic activity in mouse assessed as inhibition of acetic acid-induced writhing administered 30 mins before acetic acid challenge measured after 30 mins relative to control. More on the design: concentration or dose not given beside the values. A digest of the protocol: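 Groups of six mice (20–30 g, both sexes, pregnant females excluded) dosed with test compound; 30 min later 0.25 ml/mouse of 0.5% acetic acid given i.p. Writhes counted over the next 30 min. Mean writhes per group ± SE; percent decrease versus untreated control mice.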

The subject of experiment [15] is Aspergillus niger. The experiment can be described thus: Antifungal activity against Aspergillus niger MTCC 282 at 25 ug/ml. To be noted: read-out: IZ.
For experiment [16], the system named is Bacillus subtilis. The experiment can be described thus: Antimicrobial activity against Bacillus subtilis MTCC 1789 at 25 ug/ml. The settings on record: read-out: IZ.

Each structure is given as a SMILES string.

For `COC1=CC(=O)C[C@@H](C)[C@]12Oc1c(Cl)c(OC)cc(OC)c1C2=O` [GRISEOFULVIN], in experiment [1], the zone of inhibition at 10 µg/mL was determined as 12.6 mm. For the same compound, the zone of inhibition at 25 µg/mL in experiment [2] came to 14.2 mm. The zone of inhibition at 50 µg/mL in [3] was 18.2 mm.
As for `NCC[C@H](O)C(=O)N[C@@H]1C[C@H](N)[C@@H](O[C@H]2O[C@H](CN)[C@@H](O)[C@H](O)[C@H]2O)[C@H](O)[C@H]1O[C@H]1O[C@H](CO)[C@@H](O)[C@H](N)[C@H]1O` [AMIKACIN], in [4], the zone of inhibition at 25 µg/mL was 16.2 mm. Further, the zone of inhibition at 50 µg/mL in experiment [5] worked out at 20 mm. In experiment [6], the zone of inhibition at 10 µg/mL came out at 14 mm.
On to `Cc1cc(=O)oc2cc(OC(=O)CNc3nc4ccccc4s3)ccc12`, for which the values for the zone of inhibition at 50 µg/mL in experiment [5], in experiment [8] and in experiment [9] were 14.5 mm, 18.1 mm and 12.4 mm, respectively. Further, the zone of inhibition at 10 µg/mL in experiment [7] was 10.4 mm; in [1] it was 13.4 mm. In addition, the zone of inhibition at 25 µg/mL in experiment [2] is 12.2 mm. The inhibition in vivo at 20 mg/kg was found to be 30.3% in experiment [10], 35.9% in experiment [11], 40.4% in [12] and 40.6% in experiment [13]. Besides, the Activity in experiment [14] is 35%.
Take `Cc1cc(=O)oc2cc(OC(=O)CNc3ccccc3Cl)ccc12`: the zone of inhibition at 25 µg/mL came out at 10.8 mm in experiment [4] and 10.2 mm in [15]. Also, the zone of inhibition at 50 µg/mL in [5] was determined as 12.6 mm; in experiment [3] it was 10.4 mm; in experiment [9], 12.4 mm. Moreover, the inhibition in vivo at 20 mg/kg in [10] is 21.4%; in experiment [11], 11.5%; in experiment [12] it was 12.8%; in [13], 23.7%. The Activity in [14] came out at 21%.
As to `CN[C@H](CC(C)C)C(=O)N[C@H]1C(=O)N[C@@H](CC(N)=O)C(=O)N[C@H]2C(=O)N[C@H]3C(=O)N[C@H](C(=O)N[C@H](C(=O)O)c4cc(O)cc(O)c4-c4cc3ccc4O)[C@H](O)c3ccc(c(Cl)c3)Oc3cc2cc(c3O[C@@H]2O[C@H](CO)[C@@H](O)[C@H](O)[C@H]2O[C@H]2C[C@](C)(N)[C@H](O)[C@H](C)O2)Oc2ccc(cc2Cl)[C@H]1O` [VANCOMYCIN], in experiment [7], the zone of inhibition at 10 µg/mL was found to be 14.2 mm. The zone of inhibition at 25 µg/mL in experiment [16] worked out at 18.2 mm. Moreover, in experiment [8], the zone of inhibition at 50 µg/mL is 20.1 mm.
As for `Cc1cc(=O)oc2cc(OC(=O)CNc3ccccc3)ccc12`, the values for the zone of inhibition at 50 µg/mL in experiment [5] and in experiment [8] were 10.4 mm and 12.6 mm, respectively. The zone of inhibition at 10 µg/mL in experiment [7] amounted to 10.4 mm. The zone of inhibition at 25 µg/mL in experiment [16] turned out to be 11.8 mm; in experiment [15], 10.2 mm. Besides, the inhibition in vivo at 20 mg/kg amounted to 10.7% in [10], 29.4% in [11], 30.8% in experiment [12] and 13.7% in [13]. Besides, in [14], the Activity worked out at 24%.
`COc1ccc2c(c1)c(CC(=O)O)c(C)n2C(=O)c1ccc(Cl)cc1` [INDOMETHACIN]: the inhibition in vivo at 20 mg/kg in experiment [10] amounted to 53.5%; in experiment [11] it was 67.9%; in experiment [12], 68.8%; in experiment [13] it was 57.6%. Besides, the Activity in experiment [14] worked out at 56%.
With `Cc1cc(=O)oc2cc(OC(=O)CNc3ccc([N+](=O)[O-])cc3)ccc12`, the figures for the zone of inhibition at 25 µg/mL in experiment [4], in [16] and in experiment [2] were 14.2 mm, 12.1 mm and 10.2 mm, respectively. Moreover, the zone of inhibition at 50 µg/mL in [5] is 16.9 mm; in experiment [8], 13.4 mm; in [3] it was 11.4 mm; in experiment [9], 10.2 mm. In addition, the figures for the zone of inhibition at 10 µg/mL in [7] and in [6] were 10.2 mm and 12.2 mm, respectively. Besides, the inhibition in vivo at 20 mg/kg in [10] was 12.5%; in experiment [11] it was 17.9%; in [12], 20.2%; in experiment [13] it was 23.7%. Further, the Activity in [14] is on record as 28%.
Regarding `COc1ccc(NCC(=O)Oc2ccc3c(C)cc(=O)oc3c2)cc1`, the zone of inhibition at 25 µg/mL in experiment [4] amounted to 11.2 mm; in [16] it was 13.3 mm; in experiment [2] it was 12.4 mm; in [15], 13.2 mm. Also, the results for the zone of inhibition at 10 µg/mL in experiment [7], in experiment [1] and in [6] were 11.2 mm, 10.2 mm and 10.5 mm, respectively. In addition, the zone of inhibition at 50 µg/mL in [8] amounted to 14.4 mm; in experiment [3], 13.2 mm; in experiment [9] it was 14.1 mm. For the same compound, the inhibition in vivo at 20 mg/kg in [10] was 30.3%; in [11], 33.3%; in experiment [12] it was 37.2%; in experiment [13], 28.8%. Moreover, in experiment [14], the Activity is listed as 17%.
Turning to `Cc1ccc(NCC(=O)Oc2ccc3c(C)cc(=O)oc3c2)cc1`, the figures for the zone of inhibition at 25 µg/mL in experiment [4] and in experiment [15] were 13 mm and 10.5 mm, respectively. Further, the zone of inhibition at 50 µg/mL came out at 14 mm in experiment [5], 12.3 mm in [8], 12.4 mm in experiment [3] and 11.4 mm in experiment [9]. The inhibition in vivo at 20 mg/kg in experiment [10] is 14.2%; in experiment [11] it was 20.5%; in [12], 20.2%; in [13], 6.7%. The Activity in experiment [14] was found to be 28%. Besides, the zone of inhibition at 10 µg/mL in experiment [6] was 11.2 mm.
As to `Cc1cc(=O)oc2cc(OC(=O)CNc3cccc([N+](=O)[O-])c3)ccc12`, the zone of inhibition at 25 µg/mL in experiment [4] came to 11.3 mm; in [16], 11.2 mm; in [15], 10.5 mm. In addition, the results for the zone of inhibition at 50 µg/mL in experiment [5], in experiment [8] and in experiment [9] were 11.1 mm, 13.4 mm and 11.4 mm, respectively. For the same compound, the values for the zone of inhibition at 10 µg/mL in [1] and in [6] were 10.5 mm and 10.3 mm, respectively. The inhibition in vivo at 20 mg/kg in [10] amounted to 28.5%; in [11], 30.7%; in experiment [12] it was 34%; in [13] it was 32.2%. For the same compound, the Activity in experiment [14] was found to be 13%.
As for `Cc1cc(=O)oc2cc(OC(=O)CNc3ccc(Cl)cc3)ccc12`, the zone of inhibition at 25 µg/mL in experiment [4] stood at 10.8 mm; in [2], 12.2 mm; in [15] it was 10.2 mm. The zone of inhibition at 50 µg/mL in experiment [5] was determined as 12.6 mm; in experiment [8], 12.3 mm; in [3], 13.4 mm; in experiment [9] it was 12.1 mm. The zone of inhibition at 10 µg/mL in experiment [1] is 10.6 mm. Also, the inhibition in vivo at 20 mg/kg came to 10.7% in experiment [10], 23% in [11], 15.9% in experiment [12] and 16.1% in experiment [13]. Also, the Activity in experiment [14] was 11%.
